Laboratory results: ChEMBL document CHEMBL4020804, “Minor phenolics from Angelica keiskei and their proliferative effects on Hep3B cells” (Bioorg Med Chem Lett, 2017)

Key:
NIH3T3 [1] = assay: Cytoprotective activity against GOX-induced cytotoxicity in mouse NIH/3T3 cells assessed as LDH release at 100 uM treated for 5 hrs with 15 mU/ml GOX challenge by spectrophotometric method (reference value: 63.34 +/- 1.85%); assay type: functional
NIH3T3 [2] = assay: Cytoprotective activity against GOX-induced oxidative stress in mouse NIH/3T3 cells assessed as cell survival at 1 uM treated for 5 hrs with 15 mU/ml GOX challenge by MTT assay (reference value: 42.71 +/- 2.10%); assay type: functional; settings: NIH3T3, 5 h, read-out: Survival
Hep 3B2 [3] = assay: Cytoprotective activity against GOX-induced oxidative stress in human Hep3B cells assessed as cell survival at 100 uM treated for 5 hrs with 15 mU/ml GOX challenge by MTT assay (reference value: 41.51 +/- 1.39%); assay type: functional; settings: read-out: Survival
Hep 3B2 [4] = assay: Proliferative activity against human Hep3B cells assessed as cell viability at 1 uM after 4 days by cell counting method relative to control; assay type: functional; settings: 96 h, read-out: Activity
How it was run: (§1)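 Hep3B kept in DMEM/10% FBS, 37°C, 5% CO2, then seeded at 1×10^5 cells/ml in medium containing compound (0.1–100 μM; DMSO-only control) in monolayer. Cells were checked daily by microscope for attachment and morphology, and counted after 4 days, in triplicate, in three independent experiments. Counts are given as % of the 0 μM group.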

NIH3T3 [5] = assay: Cytoprotective activity against GOX-induced cytotoxicity in mouse NIH/3T3 cells assessed as LDH release at 1 uM treated for 5 hrs with 15 mU/ml GOX challenge by spectrophotometric method (reference value: 63.34 +/- 1.85%); assay type: functional
Hep 3B2 [6] = assay: Proliferative activity against human Hep3B cells assessed as cell viability at 100 uM after 4 days by cell counting method relative to control; assay type: functional; settings: 96 h, read-out: Activity; how it was run: as §1
NIH3T3 [7] = assay: Cytoprotective activity against GOX-induced oxidative stress in mouse NIH/3T3 cells assessed as cell survival at 0.1 uM treated for 5 hrs with 15 mU/ml GOX challenge by MTT assay (reference value: 42.71 +/- 2.10%); assay type: functional; settings: NIH3T3, 5 h, read-out: Survival
Hep 3B2 [8] = assay: Proliferative activity against human Hep3B cells assessed as cell viability at 0.1 uM after 4 days by cell counting method relative to control; assay type: functional; settings: 96 h, read-out: Activity; how it was run: as §1
Hep 3B2 [9] = assay: Cytoprotective activity against GOX-induced oxidative stress in human Hep3B cells assessed as increase in cell survival treated for 5 hrs with 15 mU/ml GOX challenge by MTT assay; assay type: functional, cell-based
How it was run: (§2)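 Cells plated at 7×10^4 per well; next day exposed for 5 h to compound (0.1–100 μM) with 15 mU/ml glucose oxidase in growth medium. Viability expressed relative to GOX-free cells; α-tocopherol positive control.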

NIH3T3 [10] = assay: Cytoprotective activity against GOX-induced oxidative stress in mouse NIH/3T3 cells assessed as cell survival at 10 uM treated for 5 hrs with 15 mU/ml GOX challenge by MTT assay (reference value: 42.71 +/- 2.10%); assay type: functional; settings: NIH3T3, 5 h, read-out: Survival
Hep 3B2 [11] = assay: Cytotoxicity against human Hep3B cells assessed as effect on cell attachment at 0.1 to 100 uM measured every day during 4 days incubation period by microscopic method; assay type: cell-based; settings: hep 3b2, 96 h; how it was run: as §1
Hep 3B2 [12] = assay: Cytoprotective activity against GOX-induced cytotoxicity in human Hep3B cells assessed as decrease in LDH release treated for 5 hrs with 15 mU/ml GOX challenge by spectrophotometric method; assay type: functional, cell-based
Hep 3B2 [13] = assay: Proliferative activity against human Hep3B cells assessed as cell viability after 4 days by cell counting method; assay type: functional, cell-based; how it was run: as §1
Hep 3B2 [14] = assay: Cytotoxicity against human Hep3B cells assessed as effect on cell morphology at 0.1 to 100 uM measured every day during 4 days incubation period by microscopic method; assay type: cell-based; settings: hep 3b2, 96 h; how it was run: as §1
Hep 3B2 [15] = assay: Cytoprotective activity against GOX-induced oxidative stress in human Hep3B cells assessed as cell survival at 0.1 uM treated for 5 hrs with 15 mU/ml GOX challenge by MTT assay (reference value: 41.51 +/- 1.39%); assay type: functional; settings: read-out: Survival
NIH3T3 [16] = assay: Cytoprotective activity against GOX-induced oxidative stress in mouse NIH/3T3 cells assessed as cell survival at 100 uM treated for 5 hrs with 15 mU/ml GOX challenge by MTT assay (reference value: 42.71 +/- 2.10%); assay type: functional; settings: NIH3T3, 5 h, read-out: Survival
Hep 3B2 [17] = assay: Cytoprotective activity against GOX-induced oxidative stress in human Hep3B cells assessed as cell survival at 10 uM treated for 5 hrs with 15 mU/ml GOX challenge by MTT assay (reference value: 41.51 +/- 1.39%); assay type: functional; settings: read-out: Survival
Hep 3B2 [18] = assay: Proliferative activity against human Hep3B cells assessed as cell viability at 10 uM after 4 days by cell counting method relative to control; assay type: functional; settings: 96 h, read-out: Activity; how it was run: as §1
Hep 3B2 [19] = assay: Cytoprotective activity against GOX-induced cytotoxicity in human Hep3B cells assessed as LDH release at 0.1 uM treated for 5 hrs with 15 mU/ml GOX challenge by spectrophotometric method (reference value: 60.94 +/- 1.18%); assay type: functional
NIH3T3 [20] = assay: Cytoprotective activity against GOX-induced cytotoxicity in mouse NIH/3T3 cells assessed as LDH release at 0.1 uM treated for 5 hrs with 15 mU/ml GOX challenge by spectrophotometric method (reference value: 63.34 +/- 1.85%); assay type: functional
NIH3T3 [21] = assay: Cytoprotective activity against GOX-induced cytotoxicity in mouse NIH/3T3 cells assessed as LDH release at 10 uM treated for 5 hrs with 15 mU/ml GOX challenge by spectrophotometric method (reference value: 63.34 +/- 1.85%); assay type: functional
NIH3T3 [22] = assay: Cytoprotective activity against GOX-induced oxidative stress in mouse NIH/3T3 cells assessed as increase in cell survival treated for 5 hrs with 15 mU/ml GOX challenge by MTT assay; assay type: functional, cell-based; how it was run: as §2
Hep 3B2 [23] = assay: Cytoprotective activity against GOX-induced oxidative stress in human Hep3B cells assessed as cell survival at 1 uM treated for 5 hrs with 15 mU/ml GOX challenge by MTT assay (reference value: 41.51 +/- 1.39%); assay type: functional; settings: read-out: Survival
Hep 3B2 [24] = assay: Cytoprotective activity against GOX-induced cytotoxicity in human Hep3B cells assessed as LDH release at 1 uM treated for 5 hrs with 15 mU/ml GOX challenge by spectrophotometric method (reference value: 60.94 +/- 1.18%); assay type: functional
Hep 3B2 [25] = assay: Cytoprotective activity against GOX-induced cytotoxicity in human Hep3B cells assessed as LDH release at 100 uM treated for 5 hrs with 15 mU/ml GOX challenge by spectrophotometric method (reference value: 60.94 +/- 1.18%); assay type: functional
Hep 3B2 [26] = assay: Cytoprotective activity against GOX-induced cytotoxicity in human Hep3B cells assessed as LDH release at 10 uM treated for 5 hrs with 15 mU/ml GOX challenge by spectrophotometric method (reference value: 60.94 +/- 1.18%); assay type: functional
NIH3T3 [27] = assay: Cytoprotective activity against GOX-induced cytotoxicity in mouse NIH/3T3 cells assessed as decrease in LDH release treated for 5 hrs with 15 mU/ml GOX challenge by spectrophotometric method; assay type: functional, cell-based

With `CC(C)=CCCC(C)(O)C1Cc2c(O)ccc(C(=O)/C=C/c3ccc(O)cc3)c2O1` (centres undefined) the Activity (NIH3T3 [1]) was 12.35%, the viability at 1 µM (NIH3T3 [2]) was 44.4% and the viability at 100 µM (Hep 3B2 [3]) was 76%. It also gave a viability at 1 µM (Hep 3B2 [4]) of 102%, an Activity (NIH3T3 [5]) of 21.87% and a viability at 100 µM (Hep 3B2 [6]) of 113%. For the same compound, the viability at 0.1 µM (NIH3T3 [7]) was 43.5%, the viability at 0.1 µM (Hep 3B2 [8]) was 100% and the Activity (Hep 3B2 [9]) was “Dose-dependent effect”. For the same compound, the viability at 10 µM (NIH3T3 [10]) was 57.5%, the Activity (Hep 3B2 [11]) was “Non-Toxic” and the Activity (Hep 3B2 [12]) was “Dose-dependent effect”. The Activity (Hep 3B2 [13]) was “Dose-dependent effect”, the Activity (Hep 3B2 [14]) was “Non-Toxic” and the viability at 0.1 µM (Hep 3B2 [15]) was 42.9%. The viability at 100 µM (NIH3T3 [16]) was 77.8%, the viability at 10 µM (Hep 3B2 [17]) was 62.1% and the viability at 10 µM (Hep 3B2 [18]) was 104%. For the same compound, the Activity (Hep 3B2 [19]) was 25.13%, the Activity (NIH3T3 [20]) was 27.7% and the Activity (NIH3T3 [21]) was 15%. For the same compound, the Activity (NIH3T3 [22]) was “Dose-dependent effect”, the viability at 1 µM (Hep 3B2 [23]) was 49% and the Activity (Hep 3B2 [24]) was 19.53%. For the same compound, the Activity (Hep 3B2 [25]) was 8.14%, the Activity (Hep 3B2 [26]) was 19.08% and the Activity (NIH3T3 [27]) was “Dose-dependent effect”.

`O=C1CC(c2ccc(O)cc2)Oc2cc(O)ccc21` (racemic) showed an Activity (NIH3T3 [1]) of 2.63%, a viability at 1 µM (NIH3T3 [2]) of 88.4% and a viability at 100 µM (Hep 3B2 [3]) of 112%. The viability at 1 µM (Hep 3B2 [4]) was 104%, the Activity (NIH3T3 [5]) was 7.85% and the viability at 100 µM (Hep 3B2 [6]) was 135%. For the same compound, the viability at 0.1 µM (NIH3T3 [7]) was 74.1%, the viability at 0.1 µM (Hep 3B2 [8]) was 100% and the Activity (Hep 3B2 [9]) was “Dose-dependent effect”. For the same compound, the viability at 10 µM (NIH3T3 [10]) was 111%, the Activity (Hep 3B2 [11]) was “Non-Toxic” and the Activity (Hep 3B2 [12]) was “Dose-dependent effect”. The Activity (Hep 3B2 [13]) was “Dose-dependent effect”, the Activity (Hep 3B2 [14]) was “Non-Toxic” and the viability at 0.1 µM (Hep 3B2 [15]) was 70.7%. For the same compound, the viability at 100 µM (NIH3T3 [16]) was 126%, the viability at 10 µM (Hep 3B2 [17]) was 98.8% and the viability at 10 µM (Hep 3B2 [18]) was 112%. For the same compound, the Activity (Hep 3B2 [19]) was 11.57%, the Activity (NIH3T3 [20]) was 18.42% and the Activity (NIH3T3 [21]) was 5.51%. For the same compound, the Activity (NIH3T3 [22]) was “Dose-dependent effect”, the viability at 1 µM (Hep 3B2 [23]) was 88.4% and the Activity (Hep 3B2 [24]) was 6.83%. For the same compound, the Activity (Hep 3B2 [25]) was 3.82%, the Activity (Hep 3B2 [26]) was 4.93% and the Activity (NIH3T3 [27]) was “Dose-dependent effect”.
